{"source": "ChEMBL document CHEMBL1649441", "about": "“Potency and bactericidal activity of iclaprim against recent clinical gram-positive isolates” (2009)", "key": {"[1]": {"test_system": "Staphylococcus aureus", "experiment": "Antibacterial activity against Methicillin-sensitive Staphylococcus aureus assessed as susceptible isolates by CLSI broth microdilution method", "assay_type": "functional"}, "[2]": {"test_system": "Staphylococcus aureus", "experiment": "Antibacterial activity against Methicillin-resistant Staphylococcus aureus assessed as resistant isolates by CLSI broth microdilution method", "assay_type": "functional"}, "[3]": {"test_system": "Streptococcus sp. 'group B'", "experiment": "microbe, parasite or virus in culture", "settings": "read-out: INH"}, "[4]": {"test_system": "Streptococcus sp. 'group B'", "experiment": "microbe, parasite or virus in culture", "settings": "read-out: INH", "remark": "listed apart in the source"}, "[5]": {"test_system": "Enterococcus faecium", "experiment": "microbe, parasite or virus in culture", "settings": "read-out: INH"}, "[6]": {"test_system": "Staphylococcus aureus", "experiment": "microbe, parasite or virus in culture", "settings": "read-out: INH"}, "[7]": {"test_system": "Staphylococcus aureus", "experiment": "microbe, parasite or virus in culture", "settings": "read-out: INH", "remark": "listed apart in the source"}, "[8]": {"test_system": "Streptococcus sp. 'group A'", "experiment": "microbe, parasite or virus in culture", "settings": "read-out: INH"}, "[9]": {"test_system": "Streptococcus sp. 'group A'", "experiment": "microbe, parasite or virus in culture", "settings": "read-out: INH", "remark": "listed apart in the source"}, "[10]": {"test_system": "Streptococcus sp. 'group B'", "experiment": "Antibacterial activity against Beta-hemolytic Streptococcus group B assessed as inhibition of bacterial growth at <= 0.008 ug/ml by CLSI broth microdilution method", "assay_type": "functional", "how_it_was_run": "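Clinical isolates from skin/soft tissue, bloodstream and respiratory specimens were tested by broth microdilution per CLSI M7-A7 and M100-S18, with quality controls. Values are the number of isolates inhibited at each concentration, or MIC / percent susceptible. Highest concentration tested was 8 µg/ml for iclaprim and trimethoprim-sulfamethoxazole, and 64 µg/ml for trimethoprim.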"}}, "data": [{"smiles": "COc1cc(Cc2cnc(N)nc2N)cc(OC)c1OC", "note": "[TRIMETHOPRIM]", "values": [{"measurement": "Activity", "setting": "[1]", "result": 98.7, "unit": "%"}, {"measurement": "Activity", "setting": "[2]", "result": 7.1, "unit": "%"}, {"measurement": "inhibition at 16 µg/mL", "setting": "[3]", "result": 100, "unit": "%"}, {"measurement": "inhibition at 64 µg/mL", "setting": "[4]", "result": 100, "unit": "%"}, {"measurement": "inhibition at 16 µg/mL", "setting": "[5]", "result": 47.2, "unit": "%"}, {"measurement": "inhibition at 16 µg/mL", "setting": "[6]", "result": 93.6, "unit": "%"}, {"measurement": "inhibition at 32 µg/mL", "setting": "[7]", "result": 94.1, "unit": "%"}, {"measurement": "inhibition at 16 µg/mL", "setting": "[8]", "result": 100, "unit": "%"}, {"measurement": "inhibition at 64 µg/mL", "setting": "[9]", "result": 100, "unit": "%"}]}, {"smiles": "COc1cc(Cc2cnc(N)nc2N)c2c(c1OC)OC(C1CC1)C=C2", "note": "(stereo not given)", "values": [{"measurement": "inhibition (INH)", "setting": "[10]", "result": 0, "unit": "%"}]}]}
